According to ChEMBL document CHEMBL3244360, “Usnic acid derivatives as potential antineoplastic agents” (J Med Chem, 1979):
Activity calls are given as the source filed them. No cut-off for these calls is given here.

Legend:
P388 [1] = test: Antitumor activity against mouse P388 cells allografted in mouse assessed as host median survival time at 25 mg/kg/day, ip administered as gum acacia suspension on days 1 to 9 relative to control; assay type: functional; conditions: route intraperitoneal
How it was run: (§1)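 Tumored mice got the compound intraperitoneally as a gum acacia suspension once daily on days 1-9 (nine injections), with doses in (mg/kg)/day. Read-out was T/C, the median survival time of treated over control animals as a percentage. Dose-response assays were generally run in duplicate, and the highest T/C per assay is reported with its dose.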

[2] = Antitumor activity against mouse LCC cells allografted in mouse assessed as host median survival time at 3 mg/kg/day, ip administered as gum acacia suspension on days 1 to 9 relative to control; assay type: functional, Lewis lung carcinoma; conditions: route intraperitoneal; how it was run: as §1
L1210 = test: Growth inhibition of mouse L1210 cells at 0.14 umol/ml after 23 to 46 hrs by coulter counter analysis; assay type: functional, cell-based
How it was run: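 L1210 cells grown in RPMI 1630 with 16.7% heat-inactivated fetal calf serum and gentamicin 40 µg/mL. Exponentially growing cells were washed and seeded at 1 × 10^5 cells/mL. Drug was added in Me2SO to a final 1.39 ± 0.17 × 10^-7 mol/mL with continuous exposure at 37 °C. Coulter counts at 23 and 46 h gave percent inhibition versus untreated control.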

[3] = Antitumor activity against mouse LCC cells allografted in mouse assessed as host median survival time at 50 mg/kg/day, ip administered as gum acacia suspension on days 1 to 9 relative to control; assay type: functional, Lewis lung carcinoma; conditions: route intraperitoneal; how it was run: as §1
[4] = Octanol-water partition coefficient, log P of the compound by high-performance liquid chromatography; assay type: physicochemical
P388 [5] = test: Antitumor activity against mouse P388 cells allografted in mouse assessed as host median survival time at 50 mg/kg/day, ip administered as gum acacia suspension on days 1 to 9 relative to control; assay type: functional; conditions: route intraperitoneal; how it was run: as §1
P388 [6] = test: Antitumor activity against mouse P388 cells allografted in mouse assessed as host median survival time at 6 mg/kg/day, ip administered as gum acacia suspension on days 1 to 9 relative to control; assay type: functional; conditions: route intraperitoneal; how it was run: as §1
P388 [7] = test: Antitumor activity against mouse P388 cells allografted in mouse assessed as host median survival time at 200 mg/kg/day, ip administered as gum acacia suspension on days 1 to 9 relative to control; assay type: functional; conditions: route intraperitoneal; how it was run: as §1
[8] = Antitumor activity against mouse LCC cells allografted in mouse assessed as host median survival time at 100 mg/kg/day, ip administered as gum acacia suspension on days 1 to 9 relative to control; assay type: functional, Lewis lung carcinoma; conditions: route intraperitoneal; how it was run: as §1
[9] = Antitumor activity against mouse LCC cells allografted in mouse assessed as host median survival time at 25 mg/kg/day, ip administered as gum acacia suspension on days 1 to 9 relative to control; assay type: functional, Lewis lung carcinoma; conditions: route intraperitoneal; how it was run: as §1
[10] = Antitumor activity against mouse LCC cells allografted in mouse assessed as host median survival time at 200 mg/kg/day, ip administered as gum acacia suspension on days 1 to 9 relative to control; assay type: functional, Lewis lung carcinoma; conditions: route intraperitoneal; how it was run: as §1
[11] = Antitumor activity against mouse LCC cells allografted in mouse assessed as host median survival time at 12 mg/kg/day, ip administered as gum acacia suspension on days 1 to 9 relative to control; assay type: functional, Lewis lung carcinoma; conditions: route intraperitoneal; how it was run: as §1
P388 [12] = test: Antitumor activity against mouse P388 cells allografted in mouse assessed as host median survival time at 100 mg/kg/day, ip administered as gum acacia suspension on days 1 to 9 relative to control; assay type: functional; conditions: route intraperitoneal; how it was run: as §1
P388 [13] = test: Antitumor activity against mouse P388 cells allografted in mouse assessed as host median survival time at 12 mg/kg/day, ip administered as gum acacia suspension on days 1 to 9 relative to control; assay type: functional; conditions: route intraperitoneal; how it was run: as §1
[14] = Solubility of the compound in water at 25 degC measured per 100 ml; assay type: physicochemical; conditions: buffer
[15] = Antineoplastic activity against mouse LCC cells allografted in mouse assessed as increase in host life span at 20 to 200 mg/kg relative to control; assay type: functional, Lewis lung carcinoma; conditions: dose mg/kg 20-200
[16] = Solubility of the compound in ethanol at 25 degC measured per 100 ml; assay type: physicochemical
[17] = Antitumor activity against mouse LCC cells allografted in mouse assessed as host median survival time at 6 mg/kg/day, ip administered as gum acacia suspension on days 1 to 9 relative to control; assay type: functional, Lewis lung carcinoma; conditions: route intraperitoneal; how it was run: as §1

| SMILES | T/C (P388 [1]) [%] | growth inhibition (GI) (L1210) | T/C [3] [%] | logP [4] | T/C (P388 [12]) [%] | further results |
| --- | --- | --- | --- | --- | --- | --- |
| CC(=O)Oc1c(C)c(OC(C)=O)c2c(c1C(C)=O)OC1CC(=O)C(C(C)=O)=C(O)C21C (mixture of isomers) | 108 | Active | 114 | 2.3 | – | T/C [2]: 104%; T/C (P388 [5]): 112% |
| CC(=O)c1c(O)c(C)c(O)c2c1OC1=Cc3c(c(C)nn3-c3ccccc3)C(=O)C12C (configuration not stated) | – | Active | – | 3.2 | – | T/C (P388 [6]): 122%; T/C (P388 [7]): 110%; T/C [8]: 108%; T/C [9]: 111% |
| CC(=O)c1c(O)c(C)c(O)c2c1OC1=Cc3c(c(C)nn3C)C(=O)C12C (configuration not stated) | – | Active | – | 2.8 | – | T/C [10]: 112%; T/C [11]: 103%; T/C (P388 [5]): 118% |
| COC12CC(O)=C(C(C)=O)C(=O)C1(C)c1c(OC(C)=O)c(C)c(O)c(C(C)=O)c1O2 (mixture of isomers) | 106 | Active | 108 | 2.6 | 124 | – |
| C=C1c2c(O)c(C)c(O)c(C(C)=O)c2OC12C=C(C(=O)O)C(=O)C2 (configuration not stated) | 108 | – | 127 | 1.3 | – | T/C (P388 [13]): 112%; T/C [8]: 109% |
| CC(=O)c1c(O[C@@H]2O[C@H](CO)[C@@H](O)[C@H](O)[C@H]2O)c(C)c(O)c2c1OC1=CC(=O)/C(=C(/C)N)C(=O)C12C (some centres not stated) | 108 | – | – | – | – | T/C (P388 [13]): 104% |
| CC(=O)C1=C(O)C=C2Oc3c(C(C)=O)c(O)c(C)c(O)c3[C@]2(C)C1=O [(-)-USNIC ACID] | – | Active | – | 2.88 | 141 | solubility [14]: < 10 mg; Activity [15]: 35%; solubility [16]: 20 mg |
| CC(=O)c1c(O)c(C)c(O)c2c1OC1=CC(=O)c3c(C)noc3C12C (configuration not stated) | – | Active | – | – | 114 | T/C [11]: 117%; T/C [17]: 112% |
| CC(=O)Oc1c(C)c(OC(C)=O)c2c(c1C(C)=O)OC1=CC(O)=C(C(C)=O)C(=O)C12C (configuration not stated) | – | Active | – | 2.5 | – | T/C [11]: 117%; T/C (P388 [6]): 115%; T/C (P388 [7]): 144%; T/C [17]: 111% |
| CC(=O)Oc1c(C)c(O)c(C(C)=O)c2c1C1(C)C(=O)C(C(C)=O)=C(O)C=C1O2 (configuration not stated) | – | Active | 112 | 2.7 | – | T/C (P388 [7]): 113%; T/C [9]: 118% |
| CC(=O)c1c(O)c(C)c(O)c2c1OC1=Cc3onc(C)c3C(=O)C12C (configuration not stated) | – | – | 111 | – | 104 | – |
| COC12CC(O)=C(C(C)=O)C(=O)C1(C)c1c(O)c(C)c(O)c(C(C)=O)c1O2 (mixture of isomers) | 128 | Active | 106 | 2.3 | – | T/C (P388 [5]): 122%; T/C [9]: 122% |
| CC(=O)C1=C(O)CC2Oc3c(C(C)=O)c(O)c(C)c(O)c3C2(C)C1=O (configuration not stated) | 118 | Active | 107 | 2.4 | 128 | T/C [11]: 107% |
| CC(=O)c1c(O)c(C)c(O)c2c1OC1=CC(=O)/C(=C(\C)N)C(=O)C12C (configuration not stated) | – | Active | 111 | 3.2 | – | T/C (P388 [6]): 107%; T/C [17]: 110% |
| CC(=O)C1=C(O)C=C2Oc3c(C(C)=O)c(O[C@@H]4O[C@H](CO)[C@@H](O)[C@H](O)[C@H]4O)c(C)c(O)c3C2(C)C1=O (some centres not stated) | 102 | – | – | 0.56 | – | T/C (P388 [5]): 108% |
